# ChEMBL document CHEMBL4665889, “Design, Synthesis, and Pharmacological Characterization of a Neutral, Non-Prodrug Thrombin Inhibitor with Good Oral Pharmacokinetics” (J Med Chem, 2020)
# Legend:
# [1] = target: T1, Nuclear receptor subfamily 1 group I member 2 (Homo sapiens, UniProt O75469); assay: Activation of human PXR expressed in human HepG2 cells; type: ADME, cell-based
# T1 sequence (O75469 whole entry): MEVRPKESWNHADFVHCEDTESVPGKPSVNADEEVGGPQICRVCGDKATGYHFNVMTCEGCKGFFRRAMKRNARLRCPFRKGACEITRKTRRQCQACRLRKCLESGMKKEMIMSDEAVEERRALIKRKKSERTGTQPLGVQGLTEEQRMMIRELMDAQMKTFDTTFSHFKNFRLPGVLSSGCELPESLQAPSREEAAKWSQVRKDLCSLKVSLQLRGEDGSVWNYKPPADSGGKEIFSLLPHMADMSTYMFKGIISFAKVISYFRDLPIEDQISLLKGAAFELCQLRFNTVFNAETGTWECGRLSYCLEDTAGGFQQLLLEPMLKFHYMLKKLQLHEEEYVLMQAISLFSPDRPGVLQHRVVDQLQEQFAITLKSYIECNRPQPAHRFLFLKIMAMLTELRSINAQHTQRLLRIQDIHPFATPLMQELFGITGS
# Method in brief: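 HepG2 cells transiently co-transfected with human PXR and a luciferase reporter under the human CYP3A4 promoter, 48 h before readout. 24 h after seeding, 1:3 serial dilutions (2 nM to 50 μM, 0.5% DMSO) added. Luminescence normalized to rifampicin (100%) and DMSO (0%). MEC is the lowest concentration raising signal above 4-fold SD of DMSO background.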
# [2] = MRT in Wistar Hannover rat at 0.3 to 0.5 mg/kg, iv by LC-MS/MS analysis; type: ADME, organism-based; settings: in vivo, dose 0.3-0.5 mg/kg, time <=24 hrs
# Method in brief: (§1)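 Male Wistar Hannover rats, catheterized under isoflurane; one day later iv injection into lateral tail vein at 0.3 to 0.5 mg/kg in plasma containing 2% DMSO. Blood sampled via catheter from 0.033 to 24 h. Plasma precipitated with acetonitrile, analysed by LC-MS/MS (10 mM ammonium acetate pH 3.0/acetonitrile gradient). PK parameters calculated from plasma concentrations.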
# [3] = Oral bioavailability in Wistar Hannover rat at 1 mg/kg by LC-MS/MS analysis; type: ADME, organism-based; settings: in vivo, time <=24 hrs
# Method in brief: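 Catheterized male Wistar Hannover rats dosed by gavage at 1 mg/kg in 10% ethanol/40% PEG/50% water. Blood taken via catheter at 0.083 to 24 h. Plasma precipitated with acetonitrile and analysed by LC-MS/MS. Bioavailability derived against iv dosing at 0.3 to 0.5 mg/kg.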
# [4] = Permeability from apical to basolateral side in human Caco2 cells incubated for 2 hrs by LC-MS/MS analysis; type: ADME, cell-based; settings: Caco-2
# Method in brief: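 Caco-2 cells grown 15 d on 0.4 μm inserts, TEER ≥600 Ω. Compound (DMSO stock diluted 100-fold) in HBSS pH 7.4 with 10 mM HEPES and 20 mM glucose, added apically or basolaterally. Incubated 2 h at 37 °C and analysed by LC-MS/MS. Papp = (Vr/P0)·(1/S)·(P2/t); mean and SD.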
# [5] = Blood clearance in Wistar Hannover rat at 0.3 to 0.5 mg/kg, iv by LC-MS/MS analysis; type: ADME, organism-based; settings: whole blood, dose 0.3-0.5 mg/kg, time <=24 hrs; method in brief: as §1
# Cytochrome P450 = assay: Inhibition of CYP450 (unknown origin) at 20 uM; type: ADME, protein assay; settings: human
# Plasma = assay: Anticoagulation activity in human plasma assessed as drug level causing doubling of prothrombin time incubated for 3 mins; type: functional; settings: 0.05 h
# Method in brief: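 Citrated human plasma (0.11 M citrate 1:9, spun ~4000g 15 min) incubated with compound at 37 °C for 3 min. Clotting started with thromboplastin and time to coagulation recorded. Value is the concentration doubling clotting time (PT or aPTT).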
# [6] = Volume of distribution at steady state in Wistar Hannover rat at 0.3 to 0.5 mg/kg, iv by LC-MS/MS analysis; type: ADME, organism-based; settings: in vivo, dose 0.3-0.5 mg/kg, time <=24 hrs, read-out: Vdss; method in brief: as §1
# [7] = target: T1, Nuclear receptor subfamily 1 group I member 2; assay: Activation of human PXR human hepatocytes assessed as induction of CYP3A4 mRNA expression incubated for 48 hrs by qPCR analysis; type: ADME, tissue-based, Hepatocyte
# Method in brief: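 Human hepatocytes in collagen sandwich, cultured 1 d, then treated with eight 1:3 serial concentrations for 2 consecutive days with daily media change. mRNA isolated on magnetic beads, reverse transcribed, and quantified by TaqMan qRT-PCR against actin/tubulin. Fold induction over vehicle by ΔΔCt; NOEL reported.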
# [8] = Clearance in Wistar rat hepatocytes at 1 uM incubated up to 90 mins by LC-MS/MS analysis; type: ADME, cell-based, Hepatocyte; settings: Wistar
# Method in brief: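 Fresh male Wistar rat hepatocytes, 1 × 10⁶ viable cells/mL, in Williams' medium E at 37 °C, pH 7.4, with 1 μM substrate and <1% acetonitrile. Samples at 2–90 min quenched in acetonitrile and analysed by LC-MS/MS.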
# [9] = AUC/dose in Wistar Hannover rat at 0.3 to 0.5 mg/kg, iv by LC-MS/MS analysis; type: ADME, organism-based; settings: in vivo, dose 0.3-0.5 mg/kg, time <=24 hrs; method in brief: as §1
# [10] = Half life in Wistar Hannover rat at 0.3 to 0.5 mg/kg, iv by LC-MS/MS analysis; type: ADME, organism-based; settings: in vivo, dose 0.3-0.5 mg/kg, time <=24 hrs; method in brief: as §1
# [11] = Ratio of drug level in blood to plasma in Wistar Hannover rat at 0.3 to 0.5 mg/kg, iv by LC-MS/MS analysis; type: ADME, organism-based; settings: blood and plasma, dose 0.3-0.5 mg/kg, time <=24 hrs
structure (smiles),measurement,setting,value
COc1cc(C(=O)N2CC[C@@H](O)[C@H](C)C2)cc2nc(NCc3cccc(Cl)c3)oc12,MEC,[1],0.69 µM
same,MRT,[2],1.1 h
same,bioavailability,[3],46%
same,Papp A→B at 2 h,[4],12.6 ×10⁻⁶ cm/s
same,clearance,[5],28.3 mL/min/kg
same,inhibition (INH),Cytochrome P450,Not Active
same,2PT,Plasma,6 µM
same,Vd,[6],2.4 L/kg
same,NOAEL,[7],370 ng/mL
same,CLhep predicted at 1 µM,[8],38.3 mL/min/kg
same,AUC/dose,[9],0.48 kg·h/L
same,half-life,[10],1.3 h
same,blood plasma ratio,[11],1.24
